What was measured:
MCF7 = test: Cytotoxicity against human MCF7 cells assessed as growth inhibition after 72 hrs by MTT assay; assay type: functional, cell-based; conditions: MCF7, 72 h
Procedure, shortened: (§1)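 Exponentially growing cells were seeded at 5×10^3 per well and held 24 h at 37 °C. Medium was then replaced with fresh medium containing a range of concentrations, and cells were exposed for 72 h. MTT (5 mg/mL) was added for 4 h at 37 °C, formazan was dissolved in DMSO and A570 was read. Triplicate wells per concentration, three experiments. IC50 was taken from dose–response curves of inhibition ratio.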

MGC-803 [1] = test: Cell cycle arrest in human MGC803 cells assessed as accumulation at G0/G1 phase at 0.25 umol/L after 12 hrs by propidium iodide staining-based flow cytometric analysis (reference value: 39.17%); assay type: functional
MGC-803 [2] = test: Induction of apoptosis in human MGC803 cells assessed as late apoptotic cells at 0.25 umol/L after 12 hrs by annexin-V-FITC/propidium iodide staining-based flow cytometric analysis (reference value: 5.5%); assay type: functional
Procedure, shortened: (§2)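 MGC-803 cells were plated at 5.0×10^4 cells/mL, held 12 h at 37 °C, then given complete medium (blank) or compound at 0, 0.25, 0.5 or 1.0 µmol/L for 12 h. Quadrants: live (annexin−/PI−), early apoptotic (annexin+/PI−), late apoptotic (annexin+/PI+), damaged (annexin−/PI+).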

MGC-803 [3] = test: Cell cycle arrest in human MGC803 cells assessed as accumulation at G2/M phase after 12 to 24 hrs by propidium iodide staining-based flow cytometric analysis; assay type: functional
MGC-803 [4] = test: Induction of apoptosis in human MGC803 cells assessed as early apoptotic cells at 1 umol/L after 12 hrs by annexin-V-FITC/propidium iodide staining-based flow cytometric analysis (reference value: 3.7%); assay type: functional; procedure, shortened: as §2
MGC-803 [5] = test: Cell cycle arrest in human MGC803 cells assessed as accumulation at G0/G1 phase at 1 umol/L after 24 hrs by propidium iodide staining-based flow cytometric analysis (reference value: 43.68%); assay type: functional
MGC-803 [6] = test: Cell cycle arrest in human MGC803 cells assessed as accumulation at G2/M phase at 0.5 umol/L after 12 hrs by propidium iodide staining-based flow cytometric analysis (reference value: 17.59%); assay type: functional
MGC-803 [7] = test: Induction of apoptosis in human MGC803 cells assessed as damaged cells at 0.5 umol/L after 12 hrs by annexin-V-FITC/propidium iodide staining-based flow cytometric analysis (reference value: 1.9%); assay type: functional; procedure, shortened: as §2
MGC-803 [8] = test: Cell cycle arrest in human MGC803 cells assessed as accumulation at S phase at 1 umol/L after 12 hrs by propidium iodide staining-based flow cytometric analysis (reference value: 41.43%); assay type: functional
MGC-803 [9] = test: Cell cycle arrest in human MGC803 cells assessed as accumulation at S phase at 1 umol/L after 24 hrs by propidium iodide staining-based flow cytometric analysis (reference value: 39.56%); assay type: functional
PC-3 = test: Cytotoxicity against human PC3 cells assessed as growth inhibition after 72 hrs by MTT assay; assay type: functional, cell-based; conditions: PC-3, 72 h; procedure, shortened: as §1
MGC-803 [10] = test: Induction of apoptosis in human MGC803 cells assessed as damaged cells at 1 umol/L after 12 hrs by annexin-V-FITC/propidium iodide staining-based flow cytometric analysis (reference value: 1.9%); assay type: functional; procedure, shortened: as §2
MGC-803 [11] = test: Cell cycle arrest in human MGC803 cells assessed as accumulation at S phase at 0.25 umol/L after 12 hrs by propidium iodide staining-based flow cytometric analysis (reference value: 41.43%); assay type: functional
MGC-803 [12] = test: Induction of apoptosis in human MGC803 cells assessed as early apoptotic cells at 0.5 umol/L after 12 hrs by annexin-V-FITC/propidium iodide staining-based flow cytometric analysis (reference value: 3.7%); assay type: functional; procedure, shortened: as §2
MGC-803 [13] = test: Cell cycle arrest in human MGC803 cells assessed as accumulation at S phase at 0.25 umol/L after 24 hrs by propidium iodide staining-based flow cytometric analysis (reference value: 39.56%); assay type: functional
MGC-803 [14] = test: Cell cycle arrest in human MGC803 cells assessed as accumulation at G0/G1 phase at 0.5 umol/L after 12 hrs by propidium iodide staining-based flow cytometric analysis (reference value: 39.17%); assay type: functional
MGC-803 [15] = test: Cell cycle arrest in human MGC803 cells assessed as accumulation at S phase at 0.5 umol/L after 12 hrs by propidium iodide staining-based flow cytometric analysis (reference value: 41.43%); assay type: functional
MGC-803 [16] = test: Cell cycle arrest in human MGC803 cells assessed as accumulation at G2/M phase at 1 umol/L after 12 hrs by propidium iodide staining-based flow cytometric analysis (reference value: 17.59%); assay type: functional
MGC-803 [17] = test: Cell cycle arrest in human MGC803 cells assessed as accumulation at G2/M phase at 0.25 umol/L after 24 hrs by propidium iodide staining-based flow cytometric analysis (reference value: 15.12%); assay type: functional
MGC-803 [18] = test: Cell cycle arrest in human MGC803 cells assessed as accumulation at G2/M phase at 0.25 to 1 umol/L by propidium iodide staining-based flow cytometric analysis; assay type: functional; conditions: TDE = time-dependent effect
MGC-803 [19] = test: Induction of apoptosis in human MGC803 cells assessed as late apoptotic cells at 0.5 umol/L after 12 hrs by annexin-V-FITC/propidium iodide staining-based flow cytometric analysis (reference value: 5.5%); assay type: functional; procedure, shortened: as §2
MGC-803 [20] = test: Cell cycle arrest in human MGC803 cells assessed as accumulation at G0/G1 phase at 0.25 umol/L after 24 hrs by propidium iodide staining-based flow cytometric analysis (reference value: 43.68%); assay type: functional
MGC-803 [21] = test: Ratio of 5-fluorouracil IC50 to compound IC50 for growth inhibition of human MGC803 cells; assay type: functional
Procedure, shortened: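 The IC50 ratio uses MGC-803 values from the 72 h MTT assay: cells seeded at 5×10^3 per well, compound exposure 72 h, MTT 4 h at 37 °C, A570 read after DMSO solubilization. Triplicate wells, three experiments. IC50 values were taken from dose–response curves, with 5-fluorouracil as the reference.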

MGC-803 [22] = test: Cell cycle arrest in human MGC803 cells assessed as accumulation at G2/M phase at 1 umol/L after 24 hrs by propidium iodide staining-based flow cytometric analysis (reference value: 15.12%); assay type: functional
MGC-803 [23] = test: Induction of apoptosis in human MGC803 cells after 12 hrs by annexin-V-FITC/propidium iodide staining-based flow cytometric analysis; assay type: functional, cell-based; procedure, shortened: as §2
MGC-803 [24] = test: Cell cycle arrest in human MGC803 cells assessed as accumulation at S phase at 0.5 umol/L after 24 hrs by propidium iodide staining-based flow cytometric analysis (reference value: 39.56%); assay type: functional
MGC-803 [25] = test: Induction of apoptosis in human MGC803 cells assessed as damaged cells at 0.25 umol/L after 12 hrs by annexin-V-FITC/propidium iodide staining-based flow cytometric analysis (reference value: 1.9%); assay type: functional; procedure, shortened: as §2
MGC-803 [26] = test: Cytotoxicity against human MGC803 cells assessed as growth inhibition after 72 hrs by MTT assay; assay type: functional, cell-based; conditions: MGC-803, 72 h; procedure, shortened: as §1
MGC-803 [27] = test: Induction of apoptosis in human MGC803 cells assessed as early apoptotic cells at 0.25 umol/L after 12 hrs by annexin-V-FITC/propidium iodide staining-based flow cytometric analysis (reference value: 3.7%); assay type: functional; procedure, shortened: as §2
[28] = Cytotoxicity against human EC109 cells assessed as growth inhibition after 72 hrs by MTT assay; assay type: functional, cell-based; conditions: ECa-109, 72 h; procedure, shortened: as §1
MGC-803 [29] = test: Cell cycle arrest in human MGC803 cells assessed as accumulation at G0/G1 phase at 1 umol/L after 12 hrs by propidium iodide staining-based flow cytometric analysis (reference value: 39.17%); assay type: functional
MGC-803 [30] = test: Induction of apoptosis in human MGC803 cells assessed as late apoptotic cells at 1 umol/L after 12 hrs by annexin-V-FITC/propidium iodide staining-based flow cytometric analysis (reference value: 5.5%); assay type: functional; procedure, shortened: as §2
MGC-803 [31] = test: Cell cycle arrest in human MGC803 cells assessed as accumulation at G2/M phase at 0.5 umol/L after 24 hrs by propidium iodide staining-based flow cytometric analysis (reference value: 15.12%); assay type: functional
MGC-803 [32] = test: Induction of apoptosis in human MGC803 cells assessed as live cells at 0.25 umol/L after 12 hrs by annexin-V-FITC/propidium iodide staining-based flow cytometric analysis (reference value: 88.9%); assay type: functional; procedure, shortened: as §2
MGC-803 [33] = test: Cell cycle arrest in human MGC803 cells assessed as accumulation at G2/M phase at 0.25 umol/L after 12 hrs by propidium iodide staining-based flow cytometric analysis (reference value: 17.59%); assay type: functional
MGC-803 [34] = test: Cell cycle arrest in human MGC803 cells assessed as accumulation at G0/G1 phase at 0.5 umol/L after 24 hrs by propidium iodide staining-based flow cytometric analysis (reference value: 43.68%); assay type: functional
MGC-803 [35] = test: Induction of apoptosis in human MGC803 cells assessed as live cells at 0.5 umol/L after 12 hrs by annexin-V-FITC/propidium iodide staining-based flow cytometric analysis (reference value: 88.9%); assay type: functional; procedure, shortened: as §2
MGC-803 [36] = test: Induction of apoptosis in human MGC803 cells assessed as live cells at 1 umol/L after 12 hrs by annexin-V-FITC/propidium iodide staining-based flow cytometric analysis (reference value: 88.9%); assay type: functional; procedure, shortened: as §2

SMILES: CC(C)(C)OC(=O)N1CCN(C(=S)SCc2cn(Cc3ccccc3Cl)nn2)CC1
- IC50 (MCF7): 6.09 µM
- Activity (MGC-803 [1]): 38.7%
- Activity (MGC-803 [2]): 5.5%
- Activity (MGC-803 [3]): Dose-dependent effect
- Activity (MGC-803 [4]): 35.1%
- Activity (MGC-803 [5]): 1.62%
- Activity (MGC-803 [6]): 34.29%
- Activity (MGC-803 [7]): 2.9%
- Activity (MGC-803 [8]): 30.36%
- Activity (MGC-803 [9]): 10.67%
- IC50 (PC-3): 12.5 µM
- Activity (MGC-803 [10]): 2.3%
- Activity (MGC-803 [11]): 39.06%
- Activity (MGC-803 [12]): 14.6%
- Activity (MGC-803 [13]): 34.35%
- Activity (MGC-803 [14]): 30.04%
- Activity (MGC-803 [15]): 36.01%
- Activity (MGC-803 [16]): 64.1%
- Activity (MGC-803 [17]): 38.75%
- Activity (MGC-803 [18]): tde
- Activity (MGC-803 [19]): 8.4%
- Activity (MGC-803 [20]): 27.21%
- Ratio IC50 (MGC-803 [21]): 14
- Activity (MGC-803 [22]): 80.05%
- Activity (MGC-803 [23]): Dose-dependent effect
- Activity (MGC-803 [24]): 14.81%
- Activity (MGC-803 [25]): 1.9%
- IC50 (MGC-803 [26]): 0.49 µM
- Activity (MGC-803 [27]): 7.7%
- IC50 [28]: 11.9 µM
- Activity (MGC-803 [29]): 11.95%
- Activity (MGC-803 [30]): 8.1%
- Activity (MGC-803 [31]): 68.1%
- Activity (MGC-803 [32]): 84.8%
- Activity (MGC-803 [33]): 22.2%
- Activity (MGC-803 [34]): 9.13%
- Activity (MGC-803 [35]): 74.1%
- Activity (MGC-803 [36]): 54.6%

SMILES: Fc1ccc(Cn2cc(CSC(=S)N3CCNCC3)nn2)cc1
- IC50 (MCF7): 49.9 µM
- IC50 (PC-3): > 128 µM
- IC50 (MGC-803 [26]): 32.5 µM
- IC50 [28]: > 128 µM

SMILES: COc1ccc(Cn2cc(CSC(=S)N3CCN(C(=O)OC(C)(C)C)CC3)nn2)cc1
- IC50 (MCF7): 4.96 µM
- IC50 (PC-3): > 128 µM
- IC50 (MGC-803 [26]): 22.8 µM
- IC50 [28]: 36.8 µM

SMILES: COc1ccc(-n2cc(CSC(=S)N3CCN(C(=O)OC(C)(C)C)CC3)nn2)cc1
- IC50 (MCF7): 93 µM
- IC50 (PC-3): > 128 µM
- IC50 (MGC-803 [26]): 87.3 µM
- IC50 [28]: > 128 µM

SMILES: Cc1cc(=O)oc2cc(OCCn3cc(CSC(=S)N4CCN(C(=O)OC(C)(C)C)CC4)nn3)ccc12
- IC50 (MCF7): 90.4 µM
- IC50 (PC-3): > 128 µM
- IC50 (MGC-803 [26]): 76.9 µM
- IC50 [28]: > 128 µM

SMILES: Cc1ccc(Cn2cc(CSC(=S)N3CCN(C(=O)OC(C)(C)C)CC3)nn2)cc1
- IC50 (MCF7): 19.7 µM
- IC50 (PC-3): 17.2 µM
- IC50 (MGC-803 [26]): 3.49 µM
- IC50 [28]: 47.9 µM

SMILES: O=C(OCc1ccccc1)N1CCN(C(=S)SCc2cn(Cc3ccccc3Cl)nn2)CC1
- IC50 (MCF7): 21.4 µM
- IC50 (PC-3): > 128 µM
- IC50 (MGC-803 [26]): 15.5 µM
- IC50 [28]: 56.8 µM
